# Assay results published in ChEMBL document CHEMBL4334465, “SAR Studies on Aromatic Acylhydrazone-Based Inhibitors of Fungal Sphingolipid Synthesis as Next-Generation Antifungal Agents” (J Med Chem, 2019).
# Calls of active or inactive are those of the source. The calls are words filed in the database; no cut-off is given here.
# What was measured:
# [1] = tested on: Candida parapsilosis; experiment: Antifungal activity against Candida parapsilosis assessed as FICI in presence of fluconazole; assay type: functional
# Outline: (§1)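 Checkerboard combination scored by fractional inhibitory concentration index. Acylhydrazone serially diluted 16 to 0.015 μg/mL (11 dilutions). Partner drug in seven dilutions: fluconazole 12 to 0.19 μg/mL, amphotericin B 5 to 0.078 μg/mL, caspofungin, itraconazole or voriconazole 8 to 0.007 μg/mL.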
# [2] = tested on: Pichia kudriavzevii; experiment: Antifungal activity against Candida krusei 6258 assessed as FICI in presence of fluconazole; assay type: functional; outline: as §1
# [3] = tested on: [Candida] auris; experiment: Antifungal activity against Candida auris assessed as FICI in presence of voriconazole; assay type: functional, Candidozyma auris; outline: as §1
# [4] = tested on: Candida parapsilosis; experiment: Antifungal activity against Candida parapsilosis assessed as FICI in presence of voriconazole; assay type: functional; outline: as §1
# [5] = tested on: Aspergillus fumigatus; experiment: Antifungal activity against Aspergillus fumigatus assessed as FICI in presence of voriconazole; assay type: functional; outline: as §1
# [6] = Selectivity index, ratio of LD50 for human HepG2 cells to MIC80 for Cryptococcus neoformans H99; assay type: toxicity; conditions: read-out: Selectivity Index
# Outline: (§2)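 SI = LD₅₀/MIC₈₀. Cytotoxicity: A549 or HepG2 cells (DMEM, 10% FBS, passage 7, 10⁵ cells/well) adhered 14 h, then exposed to 0.03–128 μg/mL for 24 or 48 h at 37°C, 5% CO₂; MTT 4 h, formazan dissolved in DMSO, read at 570 nm. MIC₈₀ against C. neoformans from broth microdilution in HEPES-buffered YNB, pH 7.0.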
# [7] = tested on: Cryptococcus neoformans; experiment: Antifungal activity against Cryptococcus neoformans H99 measured after 24 to 72 hrs; assay type: functional; conditions: var grubii H99
# Outline: (§3)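 Modified CLSI broth microdilution with inoculum per M27A3. Compounds were serially diluted 32 to 0.03 μg/mL. Media: C. neoformans in HEPES-buffered YNB without amino acids (pH 7.0, 2% glucose); Candida strains in YNB without ammonium sulfate or amino acids plus 1% asparagine (pH 7.0, 2% glucose); A. fumigatus in RPMI (pH 7.0, 2% glucose).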
# [8] = tested on: Cryptococcus neoformans; experiment: Fungicidal activity against Cryptococcus neoformans H99 measured after 12 hrs by time-kill assay; assay type: functional, var grubii H99
# Outline: (§4)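 Overnight C. neoformans washed in PBS and resuspended in HEPES-buffered YNB, pH 7.4. 2 × 10⁴ cells exposed to a range of drug concentrations in 10 mL with 0.5% DMSO final, at 37°C, 5% CO₂, shaking at 200 rpm. Aliquots sampled over 96 h, diluted and plated on YPD; CFU counted after 48 h at 30°C.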
# [9] = tested on: [Candida] auris; experiment: Antifungal activity against Candida auris assessed as FICI in presence of fluconazole; assay type: functional, Candidozyma auris; outline: as §1
# [10] = tested on: Candida parapsilosis; experiment: Antifungal activity against Candida parapsilosis assessed as FICI in presence of caspofungin; assay type: functional; outline: as §1
# [11] = tested on: Candida albicans; experiment: Antifungal activity against Candida albicans measured after 24 to 72 hrs; assay type: functional; outline: as §3
# [12] = tested on: [Candida] auris; experiment: Antifungal activity against Candida auris assessed as FICI in presence of caspofungin; assay type: functional, Candidozyma auris; outline: as §1
# [13] = tested on: Pichia kudriavzevii; experiment: Antifungal activity against Candida krusei 6258 assessed as FICI in presence of itraconazole; assay type: functional; outline: as §1
# [14] = tested on: Cryptococcus neoformans; experiment: Antifungal activity against Cryptococcus neoformans H99 assessed as FICI in presence of voriconazole; assay type: functional, var grubii H99; outline: as §1
# [15] = tested on: Cryptococcus neoformans; experiment: Fungicidal activity against Cryptococcus neoformans H99 measured after 24 hrs by time-kill assay; assay type: functional, var grubii H99; outline: as §4
# [16] = tested on: Pichia kudriavzevii; experiment: Antifungal activity against multi-drug resistant Candida krusei measured after 24 to 72 hrs; assay type: functional
# Outline: (§5)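 MIC by modified CLSI broth microdilution. Candida strains grown in YNB without ammonium sulfate or amino acids with 1% asparagine, pH 7.0, 2% glucose. Inoculum per CLSI M27A3. Compound serially diluted 32 to 0.03 μg/mL. Incubation 37°C, 5% CO₂, 24–72 h, then OD450. MIC80 taken as the lowest concentration giving 80% growth inhibition versus untreated control.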
# [17] = tested on: Aspergillus fumigatus; experiment: Antifungal activity against Aspergillus fumigatus assessed as FICI in presence of itraconazole; assay type: functional; outline: as §1
# [18] = tested on: A549; experiment: Cytotoxicity against human A549 cells after 24 to 48 hrs by MTT assay; assay type: functional; conditions: read-out: LD50 (the source's name)
# Outline: (§6)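 A549 and HepG2 kept in DMEM with 10% FBS and 1% pen-strep. At passage 7, seeded at 10⁵ cells/well and allowed to adhere 14 h. Compound added at 0.03–128 μg/mL, untreated wells as controls. Incubation 37°C, 5% CO₂ for 24 or 48 h. MTT (5 mg/mL in PBS) added for 4 h, formazan dissolved in DMSO, OD570.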
# [19] = tested on: Candida albicans; experiment: Antifungal activity against Candida albicans assessed as FICI in presence of itraconazole; assay type: functional; outline: as §1
# [20] = tested on: Pichia kudriavzevii; experiment: Antifungal activity against Candida krusei 6258 assessed as FICI in presence of caspofungin; assay type: functional; outline: as §1
# [21] = tested on: Candida albicans; experiment: Antifungal activity against Candida albicans assessed as FICI in presence of fluconazole; assay type: functional; outline: as §1
# [22] = tested on: Cryptococcus neoformans; experiment: Antifungal activity against Cryptococcus neoformans H99 assessed as FICI in presence of itraconazole; assay type: functional, var grubii H99; outline: as §1
# [23] = tested on: Pichia kudriavzevii; experiment: Antifungal activity against Candida krusei measured after 24 to 72 hrs; assay type: functional; outline: as §5
# [24] = tested on: Candida albicans; experiment: Antifungal activity against Candida albicans assessed as FICI in presence of voriconazole; assay type: functional; outline: as §1
# [25] = tested on: Cryptococcus neoformans; experiment: Fungicidal activity against Cryptococcus neoformans H99 measured up to 96 hrs by time-kill assay; assay type: functional, organism-based; conditions: var grubii H99; outline: as §4
# [26] = tested on: Pichia kudriavzevii; experiment: Antifungal activity against fluconazole-resistant Candida krusei assessed as FICI in presence of itraconazole; assay type: functional
# Outline: (§7)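 Checkerboard in 96-well plate. Test compound diluted 16 to 0.015 μg/mL (11 dilutions) against the partner drug in seven dilutions: fluconazole 12 to 0.19 μg/mL, caspofungin, itraconazole or voriconazole 8 to 0.007 μg/mL. Fractional inhibitory concentration index (FICI) calculated from the combinations.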
# [27] = tested on: Cryptococcus neoformans; experiment: Antifungal activity against Cryptococcus neoformans H99 assessed as FICI in presence of fluconazole; assay type: functional, var grubii H99; outline: as §1
# [28] = tested on: Pichia kudriavzevii; experiment: Antifungal activity against Candida krusei 6258 assessed as FICI in presence of voriconazole; assay type: functional; outline: as §1
# [29] = tested on: Aspergillus fumigatus; experiment: Antifungal activity against Aspergillus fumigatus assessed as FICI in presence of fluconazole; assay type: functional; outline: as §1
# [30] = tested on: [Candida] auris; experiment: Antifungal activity against Candida auris measured after 24 to 72 hrs; assay type: functional; conditions: Candidozyma auris; outline: as §3
# [31] = tested on: Candida albicans; experiment: Antifungal activity against Candida albicans assessed as FICI in presence of caspofungin; assay type: functional; outline: as §1
# [32] = tested on: Candida parapsilosis; experiment: Antifungal activity against Candida parapsilosis measured after 24 to 72 hrs; assay type: functional; conditions: Lodderomyces parapsilosis; outline: as §3
# [33] = tested on: Candida parapsilosis; experiment: Antifungal activity against Candida parapsilosis assessed as FICI in presence of itraconazole; assay type: functional; outline: as §1
# [34] = tested on: Pichia kudriavzevii; experiment: Antifungal activity against fluconazole-resistant Candida krusei assessed as FICI in presence of voriconazole; assay type: functional; outline: as §7
# [35] = tested on: HepG2; experiment: Cytotoxicity against human HepG2 cells after 24 to 48 hrs by MTT assay; assay type: functional; conditions: read-out: LD50 (the source's name); outline: as §6
# [36] = tested on: Aspergillus fumigatus; experiment: Antifungal activity against Aspergillus fumigatus measured after 24 to 72 hrs; assay type: functional; outline: as §3
# [37] = tested on: [Candida] auris; experiment: Antifungal activity against Candida auris assessed as FICI in presence of itraconazole; assay type: functional, Candidozyma auris; outline: as §1
# [38] = tested on: Cryptococcus neoformans; experiment: Antifungal activity against Cryptococcus neoformans H99 assessed as FICI in presence of amphotericin B; assay type: functional, var grubii H99; outline: as §1
# [39] = Selectivity index, ratio of LD50 for human A549 cells to MIC80 for Cryptococcus neoformans H99; assay type: toxicity; conditions: read-out: Selectivity Index; outline: as §2
# [40] = tested on: Pichia kudriavzevii; experiment: Antifungal activity against fluconazole-resistant Candida krusei assessed as FICI in presence of caspofungin; assay type: functional; outline: as §7
# [41] = tested on: Cryptococcus neoformans; experiment: Antifungal activity against Cryptococcus neoformans H99 infected in CBA/J mouse assessed as increase in survival at 1.2 mg/kg, ip; assay type: functional, organism-based; conditions: var grubii H99
SMILES,fractional inhibitory concentration index (FICI) [1],fractional inhibitory concentration index (FICI) [2],fractional inhibitory concentration index (FICI) [3],fractional inhibitory concentration index (FICI) [4],fractional inhibitory concentration index (FICI) [5],selectivity ratio [6],MIC80 [7],fractional inhibitory concentration index (FICI) [9],fractional inhibitory concentration index (FICI) [10],MIC80 [11],fractional inhibitory concentration index (FICI) [12],fractional inhibitory concentration index (FICI) [13],fractional inhibitory concentration index (FICI) [14],MFC100 [15],MIC80 [16],fractional inhibitory concentration index (FICI) [17],CC50 [18],fractional inhibitory concentration index (FICI) [19],fractional inhibitory concentration index (FICI) [20],fractional inhibitory concentration index (FICI) [21],further results
O=C(N/N=C/c1ccc(Br)cc1O)c1cc(Br)cc(Br)c1O,1.015,0.501,0.252,0.135,0.188,533,0.06 µg/mL,0.531,2,2 µg/mL,2,0.183,0.24,0.12 µg/mL,0.25 µg/mL,1.016,32 µg/mL,0.188,2.002,2,MFC100 [8]: 0.12 µg/mL; fractional inhibitory concentration index (FICI) [22]: 0.247; MIC80 [23]: 0.25 µg/mL; fractional inhibitory concentration index (FICI) [24]: 0.375; Activity [25]: Dose-dependent effect; fractional inhibitory concentration index (FICI) [26]: 0.023; fractional inhibitory concentration index (FICI) [27]: 0.24; fractional inhibitory concentration index (FICI) [28]: 0.129; fractional inhibitory concentration index (FICI) [29]: 2; MIC80 [30]: 0.5 µg/mL; fractional inhibitory concentration index (FICI) [31]: 0.508; MIC80 [32]: 2 µg/mL; fractional inhibitory concentration index (FICI) [33]: 0.508; fractional inhibitory concentration index (FICI) [34]: 0.018; CC50 [35]: 32 µg/mL; MIC80 [36]: 4 µg/mL; fractional inhibitory concentration index (FICI) [37]: 0.18; fractional inhibitory concentration index (FICI) [38]: 0.261; selectivity ratio [39]: 533
O=C(N/N=C/c1cc(Br)cc(Br)c1O)c1ccc(Br)c(Br)c1,2.015,1,1.001,1.03,1.031,1070,0.06 µg/mL,1.001,1.001,> 16 µg/mL,0.501,0.153,0.247,0.12 µg/mL,4 µg/mL,0.281,64 µg/mL,0.37,0.125,0.563,fractional inhibitory concentration index (FICI) [22]: 0.247; MIC80 [23]: > 16 µg/mL; fractional inhibitory concentration index (FICI) [24]: 0.271; Activity [25]: Dose-dependent effect; fractional inhibitory concentration index (FICI) [26]: 0.528; fractional inhibitory concentration index (FICI) [27]: 0.237; fractional inhibitory concentration index (FICI) [28]: 0.254; fractional inhibitory concentration index (FICI) [29]: 2; MIC80 [30]: 16 µg/mL; fractional inhibitory concentration index (FICI) [31]: 0.5; MIC80 [32]: 16 µg/mL; fractional inhibitory concentration index (FICI) [33]: 2.007; fractional inhibitory concentration index (FICI) [40]: 0.121; fractional inhibitory concentration index (FICI) [34]: 0.31; CC50 [35]: 64 µg/mL; MIC80 [36]: > 16 µg/mL; fractional inhibitory concentration index (FICI) [37]: 1.12; fractional inhibitory concentration index (FICI) [38]: 0.247; selectivity ratio [39]: 1070
O=C(N/N=C/c1cc(Br)cc(Br)c1O)c1ccc(Br)cc1,–,–,–,–,–,–,–,–,–,–,–,–,–,–,–,–,–,–,–,–,Activity [41]: Active
